{"source": "ChEMBL document CHEMBL1153346", "about": "“Structure-activity study of pentamidine analogues as antiprotozoal agents” (J Med Chem, 2009)", "key": {"[1]": {"assay": "Selectivity index, ratio of IC50 for rat L6 cells to IC50 for chloroquine-resistant Plasmodium falciparum K1", "assay_type": "toxicity, cell-based", "settings": "read-out: Ratio IC50", "how_it_was_run": "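Ratio of L6 IC50 to K1 IC50. L6 cells: Alamar blue assay after 70 h, 37 °C. K1: [3H]-hypoxanthine incorporation in infected red cells over 48 + 24 h at 37 °C under low O2. IC50s from sigmoidal curves, two independent runs in duplicate.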"}, "[2]": {"system": "Plasmodium falciparum", "assay": "Antiprotozoal activity after 48 hrs against chloroquine-resistant Plasmodium falciparum K1 infected erythrocytes by [3H]hypoxanthine uptake", "assay_type": "functional, organism-based", "how_it_was_run": "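Erythrocytic stages in infected human red cells (hematocrit 1.25%, parasitemia 0.3%) in supplemented RPMI 1640 with Albumax II. Serial dilutions incubated at 37 °C in 93% N2/4% CO2/3% O2. [3H]-hypoxanthine (0.5 µCi/well) added at 48 h, then 24 h more. Incorporation counted by scintillation. IC50 from sigmoidal curves; two independent runs in duplicate.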"}, "[3]": {"assay": "Selectivity index, ratio of IC50 for rat L6 cells to IC50 for Leishmania donovani MHOM/SD/62/1S-CL2D axenic amastigotes", "assay_type": "toxicity, cell-based", "settings": "read-out: Ratio IC50", "how_it_was_run": "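Amastigotes: 6 × 10⁴ parasites/well with 2-fold dilutions, 72 h at 37 °C in 5% CO2. Growth read by tetrazolium CellTiter absorbance at 490 nm; IC50 from a four-parameter dose-response fit.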"}, "[4]": {"system": "Leishmania donovani", "assay": "Antiprotozoal activity against Leishmania donovani MHOM/SD/62/1S-CL2D axenic amastigotes after 72 hrs", "assay_type": "functional, organism-based", "how_it_was_run": "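L. donovani axenic amastigotes, adapted from promastigotes and grown in amastigote medium at 37 °C. 6 × 10⁴ parasites per well with 2-fold compound dilutions (DMSO ≤1%), incubated 72 h at 37 °C in humidified 5% CO₂. Growth read by tetrazolium (CellTiter) absorbance at 490 nm. IC50 from a four-parameter dose-response fit. Average of duplicate determinations.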"}, "[5]": {"system": "Trypanosoma brucei rhodesiense", "assay": "Antitrypanosomal activity against Trypanosoma brucei rhodesiense STIB900 trypomastigotes infected in NMRI mouse assessed as mouse survival at 20 mg/kg, ip administered from day 3 to day 6 postinfection", "assay_type": "functional", "settings": "route intraperitoneal", "how_it_was_run": "(§1)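 STIB900 acute mouse model. Dosing was intraperitoneal, daily for four days, in DMSO diluted with water to 10% final DMSO. An infected untreated control group was kept. Tail blood was checked for parasitemia to day 60, and deaths were recorded to give mean survival days. Mice surviving and aparasitemic at day 60 counted as cured.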"}, "[6]": {"system": "Mus musculus", "assay": "Toxicity in NMRI mouse infected with Trypanosoma brucei rhodesiense STIB900 trypomastigotes at 20 mg/kg, ip administered from day 3 to day 6 postinfection", "assay_type": "organism-based", "set-up": "dose 20 mg/kg, route intraperitoneal", "settings": "in vivo"}, "[7]": {"system": "L6", "assay": "Cytotoxicity against rat L6 cells after 70 hrs by alamar blue assay", "assay_type": "cell-based", "settings": "L6, 70 h", "how_it_was_run": "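L6 rat myoblasts, 4000 per well, in RPMI 1640 with 2 mM L-glutamine, HEPES, NaHCO₃ and 10% FBS. Exposed to serial dilutions (DMSO ≤1%) for 70 h at 37 °C in humidified 5% CO₂. Resazurin then added for 2-3 h; fluorescence read at ex 536/em 588 nm. IC50 from sigmoidal curves; two independent runs in duplicate.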"}, "[8]": {"assay": "Selectivity index, ratio of IC50 for rat L6 cells to IC50 for Trypanosoma brucei rhodesiense STIB900 trypomastigotes", "assay_type": "toxicity, cell-based", "settings": "read-out: Ratio IC50", "how_it_was_run": "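Ratio of L6 IC50 to STIB900 IC50. L6 cells: 4000/well in RPMI 1640 with 10% FBS, 70 h at 37 °C. Bloodstream forms: 2000/well in supplemented MEM with 15% horse serum, 70 h at 37 °C. Both read by Alamar blue fluorescence; IC50s from sigmoidal curves, two independent runs in duplicate.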"}, "[9]": {"system": "Trypanosoma brucei rhodesiense", "assay": "Antiprotozoal activity against Trypanosoma brucei rhodesiense STIB900 trypomastigotes after 70 hrs by alamar blue assay", "assay_type": "functional, organism-based", "how_it_was_run": "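Bloodstream forms, 2000 per well, in MEM with Earle's salts plus 0.2 mM 2-mercaptoethanol, 1 mM pyruvate, 0.5 mM hypoxanthine and 15% heat-inactivated horse serum. Exposed to serial dilutions (DMSO ≤1%) for 70 h at 37 °C in 5% CO₂. Resazurin then added for a further 2-6 h. IC50 from sigmoidal curves; two independent runs in duplicate.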"}, "[10]": {"system": "Trypanosoma brucei rhodesiense", "assay": "Antitrypanosomal activity against Trypanosoma brucei rhodesiense STIB900 trypomastigotes infected in NMRI mouse assessed as survival and aparasitemic condition at 20 mg/kg, ip administered from day 3 to day 6 postinfection measured after 60 days postinfection", "assay_type": "functional, organism-based", "set-up": "dose 20 mg/kg", "how_it_was_run": "(§2)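 STIB900 acute mouse model with 4 mice per group. Compound in DMSO diluted with water to a final 10% DMSO, given intraperitoneally once daily for four days. An infected, untreated control group was included. Tail blood checked for parasitemia until day 60. Mice alive and aparasitemic at day 60 counted as cured; deaths recorded for mean survival time.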"}, "[11]": {"system": "Trypanosoma brucei rhodesiense", "assay": "Antitrypanosomal activity against Trypanosoma brucei rhodesiense STIB900 trypomastigotes infected in NMRI mouse assessed as survival and aparasitemic condition at 10 mg/kg, ip administered from day 3 to day 6 postinfection measured after 60 days postinfection", "assay_type": "functional, organism-based", "set-up": "dose 10 mg/kg", "how_it_was_run": "as §2"}, "[12]": {"system": "Trypanosoma brucei rhodesiense", "assay": "Antitrypanosomal activity against Trypanosoma brucei rhodesiense STIB900 trypomastigotes infected in NMRI mouse assessed as mouse survival at 10 mg/kg, ip administered from day 3 to day 6 postinfection", "assay_type": "functional", "settings": "route intraperitoneal", "how_it_was_run": "as §1"}, "[13]": {"system": "Trypanosoma brucei rhodesiense", "assay": "Antitrypanosomal activity against Trypanosoma brucei rhodesiense STIB900 trypomastigotes infected in NMRI mouse assessed as mouse survival at 8 mg/kg, ip administered from day 3 to day 6 postinfection", "assay_type": "functional", "settings": "route intraperitoneal"}, "[14]": {"system": "Trypanosoma brucei rhodesiense", "assay": "Antitrypanosomal activity against Trypanosoma brucei rhodesiense STIB900 trypomastigotes infected in NMRI mouse assessed as mouse survival at 2 mg/kg, ip administered from day 3 to day 6 postinfection", "assay_type": "functional", "settings": "route intraperitoneal"}, "[15]": {"system": "Trypanosoma brucei rhodesiense", "assay": "Antitrypanosomal activity against Trypanosoma brucei rhodesiense STIB900 trypomastigotes infected in NMRI mouse assessed as survival and aparasitemic condition at 2 mg/kg, ip administered from day 3 to day 6 postinfection measured after 60 days postinfection", "assay_type": "functional, organism-based", "set-up": "dose 2 mg/kg"}, "[16]": {"system": "Trypanosoma brucei rhodesiense", "assay": "Antitrypanosomal activity against Trypanosoma brucei rhodesiense STIB900 trypomastigotes infected in NMRI mouse assessed as mouse survival at 1 mg/kg, ip administered from day 3 to day 6 postinfection", "assay_type": "functional", "settings": "route intraperitoneal"}, "[17]": {"system": "Trypanosoma brucei rhodesiense", "assay": "Antitrypanosomal activity against Trypanosoma brucei rhodesiense STIB900 trypomastigotes infected in NMRI mouse assessed as survival and aparasitemic condition at 8 mg/kg, ip administered from day 3 to day 6 postinfection measured after 60 days postinfection", "assay_type": "functional, organism-based", "set-up": "dose 8 mg/kg"}}, "note": "pIC50: −log10 of the molar value. Calls of active or inactive are those of the source. No cut-off for these calls is given here."}
{"smiles": "CCOC(=O)c1cc(C(=N)NC(C)C)ccc1OCCCCCOc1ccc(C(=N)NC(C)C)cc1C(=O)OCC.Cl.Cl", "values": [{"measurement": "selectivity ratio", "setting": "[1]", "value": "> 10800"}, {"measurement": "pIC50", "setting": "[2]", "value": 7.89}, {"measurement": "selectivity ratio", "setting": "[3]", "value": 2}, {"measurement": "pIC50", "setting": "[4]", "value": 4.25}, {"measurement": "Survival", "setting": "[5]", "value": 5.5, "unit": "days"}, {"measurement": "Activity", "setting": "[6]", "value": "Toxic"}, {"measurement": "pIC50", "setting": "[7]", "value": "< 3.85"}, {"measurement": "selectivity ratio", "setting": "[8]", "value": "> 2740"}, {"measurement": "pIC50", "setting": "[9]", "value": 7.29}, {"measurement": "Activity", "setting": "[10]", "value": "inactive"}]}
{"smiles": "Cl.Cl.Cl.Cl.N=C(N)c1ccc(OCCCCOc2ccc(C(=N)N)cc2Cl)c(Cl)c1", "values": [{"measurement": "selectivity ratio", "setting": "[1]", "value": 574}, {"measurement": "pIC50", "setting": "[2]", "value": 7.72}, {"measurement": "selectivity ratio", "setting": "[3]", "value": 5}, {"measurement": "pIC50", "setting": "[4]", "value": 5.67}, {"measurement": "Survival", "setting": "[5]", "value": ">41.5", "unit": "days"}, {"measurement": "pIC50", "setting": "[7]", "value": 4.96}, {"measurement": "selectivity ratio", "setting": "[8]", "value": 260}, {"measurement": "Activity", "setting": "[11]", "value": "inactive"}, {"measurement": "pIC50", "setting": "[9]", "value": 7.38}, {"measurement": "Survival", "setting": "[12]", "value": 22, "unit": "days"}]}
{"smiles": "Nc1nc(N)nc(Nc2ccc([As]3SCC(CO)S3)cc2)n1", "note": "(stereo not given) [MELARSOPROL]", "values": [{"measurement": "Survival", "setting": "[13]", "value": ">60", "unit": "days"}, {"measurement": "Survival", "setting": "[14]", "value": ">60", "unit": "days"}, {"measurement": "Activity", "setting": "[15]", "value": "Active"}, {"measurement": "Survival", "setting": "[16]", "value": ">51.5", "unit": "days"}, {"measurement": "Activity", "setting": "[17]", "value": "Active"}]}
